Screening data from PubChem BioAssay.
A selection: hits, their analogues and other compounds. The true share with any hit is near 3.1%.
TAG inh – inhibitors of triacylglycerol accumulation, primary screen, cell-based, uHTS, fluorescence, H9c2; actives 0.66% (n = 230,000); inhibition, % at 12.5 µM; H9c2 cells, Nile Red lipid (TAG) fluorescence; cells loaded with 200 µM oleic acid; AID 651582, 2012;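 active = pattern-corrected inhibition of lipid staining of at least 50% with the nuclear-stain viability signal not falling by more than 50%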;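 also: 0% = DMSO wells and 100% = triacsin C control wells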
T cruzi inh – inhibitors of intracellular T. cruzi growth, primary screen, luminescence, NIH3T3 host cells | T. cruzi beta-gal in NIH3T3, 90 h | inhibition, % (concentration not given with the values) | actives 1.4% (n = 300,000);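 active = mean inhibition across valid replicates above about 55%, limit read from the data; inconclusive = mean below that limit but half or more replicates reach it; inactive = mean below it, under half of replicates reach it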;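 also: signal also drops with host cell toxicity which is not excluded here; 0% = plate median of DMSO wells and 100% = zero luminescence signal; higher percent means less beta-gal luminescence so fewer parasites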
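Assay system: NIH/3T3 fibroblasts plus reporter T. cruzi. Amount: NIH/3T3 cells, 5,000 per well. Buffer or medium: DMEM, 2% fetal bovine serum. Doses: compound pinned at 50 nL/well, DMSO. Schedule: ≥90 h infection period, 3 h prior cell attachment. Signal: luminescent β-galactosidase signal after 60 min lysis. Read-out: parasite load inhibition, %.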
Calb FLC – C. albicans growth inhibition with fluconazole, primary screen, CaCi-2 strain, Alamar Blue fluorescence; C. albicans CaCi-2 + fluconazole, 48 h; growth inhibition, % (no concentration beside the values); actives 0.57% (n = 300,000);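 active = growth inhibition above about 58% in most replicates, limit read from the data, passing the limit was not always enough; inconclusive = exactly half the replicates above a set limit; inactive = most replicates below a set limit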;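 also: all wells also contain fluconazole at 8 µg/ml as a sub-toxic cotreatment; 0% = median of DMSO wells and 100% = median of geldanamycin control wells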
A1 inh – caspase 3/7 activation in MEF A1-2A-BIM cells, primary screen, A1 inhibitor project, cell-based, luminescence, HTS; Caspase-Glo 3/7 luminescence, 3 h; percent of clofoctol response, vehicle zero; caspase activation, % (no concentration beside the values); actives 0.066% (n = 330,000); AID 2462, 2010;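 active = over half of replicate activation scores above 10%, or exactly half above 10 with the replicate mean above 10; inconclusive = replicate mean below 10 yet half the replicates above 10; inactive = over half of replicates below 10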
Beta apoptosis – inhibitors of cytokine-induced beta cell apoptosis, primary screen, luminescence | INS-1E cytokine-induced death, ATP luminescence, 48 h; percent of positive-control rescue, neutral wells zero | protection from apoptosis, % (no concentration beside the values) | actives 0.8% (n = 300,000) | AID 435005, 2010;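 active = Every replicate reaches about 75%, or at least half do and their mean reaches it too, limit read from the data; inconclusive = At least half of replicates reach the limit but their mean does not; inactive = Under half of replicates reach the limit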;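 also: 0% = cytokine-treated negative control wells and 100% = positive control rescue; higher means more ATP so stronger rescue from cytokine killing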
CSC inhib – cancer stem cell viability inhibitors, primary screen, luminescence; inhibition, % at 7.5 µM; cancer stem cell-like cells viability; actives 1.1% (n = 300,000); in the data active = inhibition above about 75%; inconclusive = no clear call, values can overlap the other calls; tested in HMLE shEcad cells
An asterisk follows results filed as active; ? = inconclusive; . = no result shown.

SMILES	TAG inh	T cruzi inh	Calb FLC	A1 inh	Beta apoptosis	CSC inhib
CC1CC(C)C[N+](=C2C=C(N3CCCC3)CC(C)(C)C2)C1 (stereo not given)	-21.6	58.6*	-15.5	.	.	.
CN(CC(=O)Nc1ccccc1Br)C(=O)COc1cccc2c1OC(C)(C)C2	-13.4	-3.2	-5.2	-0.4	-2.4	.
CN=C(C[N+](=O)[O-])NCCSCc1ccc(CN(C)C)o1	-3.6	.	.	.	.	.
NCc1ccccc1CS(=O)(=O)N1CCOCC1	-1.4	.	.	-0.8	-4.8	-11.7
CC(C)CC(=O)NC(=S)NNC(=O)c1ccc(NC(=O)C2CCCCC2)cc1	-4.1	-4.5	75.5*	0.9	30.1	-12.1
Cc1ccc(C(=O)COC(=O)c2cn(-c3ccccc3)nc2-c2ccccc2)cc1[N+](=O)[O-]	-3.6	5.7	-20.0	-0.7	99.4*	?
CCCN1C(=O)/C(=C2\SC(N3CCCCC3)=NC2=O)c2ccccc21	50.6*	36.7	-0.8	-0.7	.	-14.5
CCN(CC(=O)Nc1cc(S(=O)(=O)N2CCCCC2)ccc1C)Cc1ccccc1	-27.9	18.9	-2.4	-0.5	-12.7	25.4
COc1ccccc1CN1CCCC(CNC(=O)c2cccc3ccccc23)C1 (stereo not given)	.	60.7*	-7.0	1.3	-1.8	-9.5
CCN(CC(=O)NCc1ccc(Cl)cc1)C(=O)CSCC(=O)Nc1ccc(OC)cc1	4.9	-7.3	3.9	0.1	2.8	-5.3
Cc1ccc(-c2csc(N=C(N)N)n2)c(C)c1	-0.1	60.1*	4.1	-0.6	27.5	-2.9
CNC(CC(=O)c1ccc([N+](=O)[O-])cc1)C(Cl)(Cl)Cl (stereo not given)	3.5	.	.	2.5	4.0	75.9*
CS(=O)(=O)c1ccc(S(=O)CC(=O)OCc2ccccc2)c([N+](=O)[O-])c1 (stereo not given)	101.8	56.1*	63.8	.	.	.
Cc1ccc(-n2c(C)cc(/C=N/NC(=O)c3ccncc3)c2C)cc1	.	4.0	-33.1	2.2	-6.5	-8.0
CC(CC(=O)N1CCN(c2ccccc2)CC1)S(=O)(=O)c1ccc2c(c1)NC(=O)CO2 (stereo not given)	.	15.3	-4.7	0.0	-0.2	-1.3
CCCOc1ccc(C(=O)NNC(=S)NC(=O)c2cccs2)cc1	.	21.4	93.1*	1.3	41.4	48.5
Cc1ccc(NC(=O)c2c(C(F)(F)F)nn(C)c2SCc2cccc(C(F)(F)F)c2)cc1C	.	58.8*	-20.7	0.3	87.7*	36.1
Cc1ccccc1NC(=S)N=Nc1c(O)n(C)c2ccc(S(=O)(=O)N3CCOCC3)cc12	13.5	43.8	-0.6	-0.8	52.7	53.7
Cc1ccc(S(=O)(=O)c2c(C)cc(C)nc2Cl)c(C)c1	.	59.1*	13.7	0.3	-4.4	-18.6
COc1cccc(CN(C)C(=O)CNC(=O)c2ccc(-c3ccccc3)cc2)c1OC	.	3.1	0.1	0.3	9.3	24.5
O=C(COC(=O)c1ccc2c(c1)OCO2)Nc1ccccc1Cl	-15.2	.	.	-0.7	-6.8	.
CCCOc1ccc(C(=O)NNC(=S)NC(=O)c2ccccc2)cc1	.	18.8	71.2	0.8	27.8	46.6
COc1ccc(S(N)(=O)=O)cc1C(=O)NNC(=O)CN(C)S(=O)(=O)c1ccc(Cl)cc1	-0.5	.	.	-0.2	1.3	-2.1
CCOC(=O)N1CCC(NC(=O)CC2C(=O)NCCN2Cc2ccccc2)CC1 (stereo not given)	10.8	-12.1	0.4	-0.2	.	-1.0
CCCNC(=O)c1cc(C2CCCCN2C(=O)c2ccc3c(c2)CCO3)on1 (stereo not given)	-0.7	.	.	.	.	.
SMILES	TAG inh	T cruzi inh	Calb FLC	A1 inh	Beta apoptosis	CSC inhib
Cc1cccc(NC(=S)/N=C(\N)Nc2nc(C)c3ccc(C)cc3n2)c1	18.4	59.8*	-30.9	0.6	3.4	3.2
Oc1cc(-c2ccc(N3CCCCC3)nc2)cc2cccnc12	104.0*	.	.	-8.8	96.1*	.
CC(C)n1ncc2c(C(=O)NCCc3ccc(F)cc3)cc(C3CC3)nc21	4.9	.	.	.	.	.
COc1cccc(-c2nc(N3CC(C)CC(C)C3)c3ccccc3n2)c1O (stereo not given)	29.7	55.0*	-2.3	.	.	.
CC1CCCCN1C(=O)COC(=O)c1cc(Cl)c2c(c1)OCO2 (stereo not given)	-3.3	.	.	.	.	.
CCCOc1ccc(C(=O)NNC(=S)NC(C)=O)cc1	-18.1	-8.7	102.3*	-0.3	33.6	10.4
CCOC(=O)c1ccccc1OC(=O)CS(=O)c1ccccc1[N+](=O)[O-] (stereo not given)	8.1	-20.5	20.1	0.2	-9.6	-11.2
CN(Cc1ccccc1)C(=O)c1ccc(NC(=O)C2CCCN(C(=O)OC(C)(C)C)C2)cc1 (stereo not given)	1.8	.	.	-0.2	-1.9	.
O=[N+]([O-])c1nn(-c2ccccc2)[n+]([O-])c1N1CCN(c2ccccc2F)CC1	2.7	56.9*	-20.2	0.4	-4.2	-7.0
Nc1nc(N)c2cc(Sc3ccc4ccccc4c3)ccc2n1	-37.4	58.5*	100.5*	-0.2	108.7*	119.2*
CCOC(OCC)c1cn(Cc2ccc(C(=O)c3ccccc3)cc2)nn1	.	-7.3	-8.4	0.2	-1.5	17.7
CSCCC(NC(=O)c1ccc(Cl)cc1Cl)C(=O)N(C)Cc1nc2ccccc2c(=O)[nH]1 (stereo not given)	14.5	.	.	.	.	.
CCN(CC)CCNC(=O)c1ccc(N2CCCCC2)c(NS(=O)(=O)c2ccc(C)cc2)c1	13.8	13.9	?	0.2	-0.4	7.5
COc1ccc(-c2csc(N(CC3CCCO3)C(=O)c3ccco3)n2)cc1 (stereo not given)	13.4	11.2	98.5*	0.4	0.6	-1.5
Cc1cc(C)c2nc(C)cc(N/N=C/c3ccc(O)cc3)c2c1	.	64.4*	-15.1	0.7	.	102.5*
COc1cc2c(cc1O)CC[n+]1cc3c(OC)c(OC)ccc3cc1-2	13.8	4.7	99.1*	1.0	-0.7	0.0
Cc1ccc(-c2nc3c(Cl)cc(Cl)cc3c(=O)n2O)cc1	.	-15.2	95.7*	0.0	5.5	32.1
Cc1cccc2sc(NC(=O)CCNS(=O)(=O)c3cccs3)nc12	64.9*	4.1	-10.6	0.3	11.2	15.0
